Measurements: ChEMBL document CHEMBL1131162, “Bisquinolines. 2. Antimalarial N,N-bis(7-chloroquinolin-4-yl)heteroalkanediamines” (J Med Chem, 1998)

Experiments:
[1] = test system: Mus musculus; assay: Number of Plasmodium berghei infected mice cured after administration of 160 mg/kg dose; format: functional
[2] = test system: Mus musculus; assay: Number of Plasmodium berghei infected mice cured after administration of 640 mg/kg; format: functional
[3] = test system: Mus musculus; assay: (§1) Number of Plasmodium berghei infected mice died on day 7 at 40 mg/kg; format: functional
Procedure, shortened: (§2)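 Male mice infected with drug-sensitive P. berghei KBG 173; single subcutaneous dose given 3 days postinfection, five mice per dose; survival followed, with cure (C) meaning survival to 60 days postinfection and deaths 0–2 days after treatment scored as toxicity (T).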

[4] = test system: Mus musculus; assay: (§3) Number of Plasmodium berghei infected mice died on day 8 at 160 mg/kg; format: functional; procedure, shortened: as §2
[5] = test system: Mus musculus; assay: Number of Plasmodium berghei infected mice died on day 9 at 40 mg/kg; format: functional
[6] = test system: Plasmodium falciparum; assay: Antimalarial activity against Plasmodium falciparum D6 in vitro.; format: functional, organism-based
[7] = test system: Plasmodium falciparum; assay: In vitro antimalarial activity against chloroquine-resistant Plasmodium falciparum W2; format: functional, organism-based
[8] = test system: Mus musculus; assay: Number of Plasmodium berghei infected mice died on day 13 at 40 mg/kg; format: functional; procedure, shortened: as §2
[9] = test system: Plasmodium falciparum; assay: In vitro inhibition of hematin polymerization in Plasmodium falciparum; format: functional
[10] = test system: Mus musculus; assay: Number of Plasmodium berghei infected mice died on day 14 at 640 mg/kg; format: functional; procedure, shortened: as §2
[11] = test system: Mus musculus; assay: Number of Plasmodium berghei infected mice died on day 18 at 160 mg/kg; format: functional; procedure, shortened: as §2
[12] = test system: Mus musculus; assay: Number of Plasmodium berghei infected mice died on day 24 at 640 mg/kg; format: functional; procedure, shortened: as §2
[13] = test system: Mus musculus; assay: Number of Plasmodium berghei infected mice died on day 29 at 640 mg/kg; format: functional; procedure, shortened: as §2
[14] = test system: Mus musculus; assay: as §3; format: functional; remark: listed apart in the source
[15] = test system: Mus musculus; assay: Number of Plasmodium berghei infected mice died on day 10 at 160 mg/kg; format: functional; procedure, shortened: as §2
[16] = test system: Mus musculus; assay: Number of Plasmodium berghei infected mice died on day 10 at 40 mg/kg; format: functional; procedure, shortened: as §2
[17] = test system: Mus musculus; assay: Number of Plasmodium berghei infected mice died on day 13 at 640 mg/kg; format: functional; procedure, shortened: as §2
[18] = test system: Mus musculus; assay: as §1; format: functional; remark: listed apart in the source
[19] = test system: Mus musculus; assay: Number of Plasmodium berghei infected mice died on day 8 at 40 mg/kg; format: functional; procedure, shortened: as §2
[20] = test system: Mus musculus; assay: Number of Plasmodium berghei infected mice died on day 9 at 160 mg/kg; format: functional; procedure, shortened: as §2
[21] = test system: Plasmodium falciparum; assay: Inhibition of hematin polymerization in Plasmodium falciparum; format: functional
[22] = test system: Mus musculus; assay: Number of Plasmodium berghei infected mice died on day 11 at 40 mg/kg; format: functional; procedure, shortened: as §2
[23] = test system: Mus musculus; assay: Number of Plasmodium berghei infected mice died on day 13 at 160 mg/kg; format: functional; procedure, shortened: as §2
[24] = test system: Mus musculus; assay: (§4) Number of Plasmodium berghei infected mice died on day 12 at 640 mg/kg; format: functional
[25] = test system: Mus musculus; assay: Number of Plasmodium berghei infected mice died on day 16 at 640 mg/kg; format: functional; procedure, shortened: as §2
[26] = test system: Mus musculus; assay: Number of Plasmodium berghei infected mice died on day 33 at 640 mg/kg; format: functional; procedure, shortened: as §2
[27] = test system: Mus musculus; assay: Number of Plasmodium berghei infected mice cured after administration of the dose 640 mg/kg; format: functional; procedure, shortened: as §2
[28] = test system: Mus musculus; assay: (§5) Number of Plasmodium berghei infected mice died on day 6 at 40 mg/kg; format: functional; procedure, shortened: as §2
[29] = test system: Mus musculus; assay: Number of Plasmodium berghei infected mice died on day 16 at 160 mg/kg; format: functional; procedure, shortened: as §2
[30] = test system: Mus musculus; assay: (§6) Number of Plasmodium berghei infected mice died on day 6 at 160 mg/kg; format: functional; procedure, shortened: as §2
[31] = test system: Mus musculus; assay: Number of Plasmodium berghei infected mice died on day 7 at 160 mg/kg; format: functional; procedure, shortened: as §2
[32] = test system: Mus musculus; assay: Number of Plasmodium berghei infected mice died on day 7 at 640 mg/kg; format: functional; procedure, shortened: as §2
[33] = test system: Mus musculus; assay: Number of Plasmodium berghei infected mice cured after administration of a compound dose 640 mg/kg; format: functional
[34] = test system: Mus musculus; assay: Number of Plasmodium berghei infected mice died on day 12 at 160 mg/kg; format: functional; procedure, shortened: as §2
[35] = test system: Mus musculus; assay: Number of Plasmodium berghei infected mice died on day 14 at 160 mg/kg; format: functional; procedure, shortened: as §2
[36] = test system: Mus musculus; assay: Number of Plasmodium berghei infected mice died on day 19 at 640 mg/kg; format: functional; procedure, shortened: as §2
[37] = test system: Mus musculus; assay: as §6; format: functional; remark: listed apart in the source
[38] = test system: Mus musculus; assay: as §5; format: functional; remark: listed apart in the source
[39] = test system: Mus musculus; assay: Number of Plasmodium berghei infected mice died on day 6 at 640 mg/kg; format: functional
[40] = test system: Mus musculus; assay: Number of Plasmodium berghei infected mice died at 160 mg/kg; Curative; format: functional; procedure, shortened: as §2
[41] = test system: Mus musculus; assay: Number of Plasmodium berghei infected mice died at 640 mg/kg; Curative; format: functional; procedure, shortened: as §2
[42] = test system: Mus musculus; assay: Number of Plasmodium berghei infected mice died on day 12 at 40 mg/kg; format: functional; procedure, shortened: as §2
[43] = test system: Mus musculus; assay: Number of Plasmodium berghei infected mice died on day 17 at 160 mg/kg; format: functional; procedure, shortened: as §2
[44] = test system: Mus musculus; assay: Number of Plasmodium berghei infected mice died on day 18 at 640 mg/kg; format: functional; procedure, shortened: as §2
[45] = test system: Mus musculus; assay: Number of Plasmodium berghei infected mice died on day 20 at 640 mg/kg; format: functional; procedure, shortened: as §2
[46] = test system: Mus musculus; assay: Number of Plasmodium berghei infected mice died on day 22 at 640 mg/kg; format: functional; procedure, shortened: as §2
[47] = test system: Mus musculus; assay: Number of Plasmodium berghei infected mice died on day 11 at 160 mg/kg; format: functional
[48] = test system: Mus musculus; assay: Number of Plasmodium berghei infected mice died on day 26 at 160 mg/kg; format: functional; procedure, shortened: as §2
[49] = test system: Mus musculus; assay: as §4; format: functional; procedure, shortened: as §2; remark: listed apart in the source
[50] = test system: Mus musculus; assay: Number of Plasmodium berghei infected mice died at 40 mg/kg; Curative; format: functional; procedure, shortened: as §2
[51] = test system: Mus musculus; assay: Number of Plasmodium berghei infected mice died on day 14 at 40 mg/kg; format: functional; procedure, shortened: as §2
[52] = test system: Mus musculus; assay: Number of Plasmodium berghei infected mice died on day 15 at 40 mg/kg; format: functional; procedure, shortened: as §2
[53] = test system: Mus musculus; assay: Number of Plasmodium berghei infected mice died on day 16 at 40 mg/kg; format: functional; procedure, shortened: as §2
[54] = test system: Mus musculus; assay: Number of Plasmodium berghei infected mice died on day 20 at 160 mg/kg; format: functional; procedure, shortened: as §2
[55] = test system: Mus musculus; assay: Number of Plasmodium berghei infected mice died on day 23 at 160 mg/kg; format: functional; procedure, shortened: as §2
[56] = test system: Mus musculus; assay: Number of Plasmodium berghei infected mice died on day 25 at 640 mg/kg; format: functional; procedure, shortened: as §2
[57] = test system: Mus musculus; assay: Number of Plasmodium berghei infected mice died at 640 mg/kg; Toxic; format: functional; procedure, shortened: as §2

| Structure (SMILES) | Number [3] | Number [5] | IC50 [6] [µM] | IC50 [7] [µM] | IC50 [9] [µM] | Number [10] | Number [11] | Number [15] | Number [17] | Number [18] | Number [19] | IC50 [21] [µM] | Number [23] | also measured |
| --- | --- | --- | --- | --- | --- | --- | --- | --- | --- | --- | --- | --- | --- | --- |
| Clc1ccc2c(NCCOCCOCCNc3ccnc4cc(Cl)ccc34)ccnc2c1 | 2 | 2 | 0.0025 | 0.0099 | 15 | – | – | – | – | – | – | – | – | Number [1]: 1; Number [2]: 1; Number [4]: 3; Number [8]: 1 |
| Clc1ccc2c(NCCOCCNc3ccnc4cc(Cl)ccc34)ccnc2c1 | – | – | 0.016 | 0.089 | – | 1 | 1 | 1 | 2 | 1 | 3 | 20 | – | Number [12]: 1; Number [13]: 1; Number [14]: 1; Number [16]: 1; Number [20]: 2 |
| CN(CCCNc1ccnc2cc(Cl)ccc12)CCCNc1ccnc2cc(Cl)ccc12 | – | 2 | 0.0059 | 0.0028 | – | 1 | 2 | – | 1 | – | 2 | 8 | 3 | Number [22]: 1; Number [24]: 1; Number [25]: 1; Number [26]: 1 |
| Clc1ccc2c(N3CCN(CN4CCN(c5ccnc6cc(Cl)ccc56)CC4)CC3)ccnc2c1 | 4 | – | > 1 | > 1 | > 2500 | – | – | 1 | – | – | – | – | – | Number [27]: 3; Number [28]: 1; Number [20]: 3; Number [29]: 1 |
| Clc1ccc2c(NCCCCCCNCCCCCCNc3ccnc4cc(Cl)ccc34)ccnc2c1 | 1 | – | 0.011 | 0.0054 | 7 | – | – | – | – | – | – | – | – | Number [30]: 2; Number [28]: 4; Number [31]: 3; Number [32]: 5 |
| Clc1ccc2c(NCCCOCCOCCOCCCNc3ccnc4cc(Cl)ccc34)ccnc2c1 | – | 3 | 0.024 | 0.048 | 20 | 1 | – | – | – | – | 1 | – | 1 | Number [33]: 3; Number [22]: 1; Number [34]: 2; Number [35]: 2; Number [36]: 1 |
| Clc1ccc2c(NCCCNCCNc3ccnc4cc(Cl)ccc34)ccnc2c1 | – | – | 0.026 | 0.007 | – | – | – | – | – | 1 | – | 16 | – | Number [37]: 5; Number [38]: 4; Number [39]: 5 |
| Clc1ccc2c(NCCN3CCN(c4ccnc5cc(Cl)ccc45)CC3)ccnc2c1 | – | 1 | 0.0012 | 0.009 | – | – | – | – | – | – | 1 | 5 | 3 | Number [35]: 1; Number [40]: 1; Number [41]: 1; Number [42]: 1; Number [25]: 1; Number [43]: 1; Number [44]: 1; Number [45]: 1; Number [46]: 1; Number [8]: 2 |
| Clc1ccc2c(NCCCOCCCCOCCCNc3ccnc4cc(Cl)ccc34)ccnc2c1 | – | 2 | 0.022 | 0.021 | – | – | – | 2 | 2 | 1 | 1 | 19 | – | Number [34]: 1; Number [16]: 1; Number [47]: 1; Number [48]: 1; Number [49]: 3 |
| CCN(CC)CCCC(C)Nc1ccnc2cc(Cl)ccc12 (stereo not drawn) [CHLOROQUINE] | – | – | – | – | – | – | 1 | – | – | – | – | – | – | Number [40]: 1; Number [50]: 1; Number [42]: 1; Number [51]: 2; Number [52]: 1; Number [53]: 1; Number [54]: 1; Number [55]: 1; Number [56]: 1; Number [57]: 3; Number [29]: 1 |
